Values joined by “and” are separate entries in the source; they are usually repeats but may differ in a detail not shown here. Equal entries are not always repeated.
System: Fibroblast
Assay: Multiplex assay against human fibroblast
Format: toxicity, cell-based
How it was run: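 Four dyes were applied at seeding to live cells: Hoechst33342, BioTracker Green Microtubule Cytoskeleton Dye, MitoTracker Red and Annexin V Alexa Fluor 680. Imaging after compound addition used a CQ1 microscope at 37°C and 5% CO2. CellPathfinder machine-learning gating then sorted cells into Hoechst high-intensity objects or normal cells, normal cells into healthy, pyknosed or fragmented nuclei, and pyknosed cells into mitotic or apoptotic, with tubulin, mitochondrial-mass and membrane-permeability phenotypes given as per cents of healthy-nucleus cells.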

[1] = 12 h, 1 µM, compound concentration 1 uM
[2] = 12 h, 10 µM, compound concentration 10 uM
[3] = 24 h, 1 µM, compound concentration 1 uM
[4] = 24 h, 10 µM, compound concentration 10 uM
[5] = 48 h, 1 µM, compound concentration 1 uM
[6] = 48 h, 10 µM, compound concentration 10 uM

## CCc1nn2c(C)cc(C)nc2c1Cc1ccc(-c2nnc(C3CCNCC3)o2)cc1
[1]
  Population Apoptotic (%): 34% and 45%
  Population Fragmented Nuclei (%): 17% and 19%
  Population Healthy Nuclei (%): 63% and 46%
  Population Hoechst High Intensity Objects (%): 2% and 6%
  Population Membrane Permeable-Phenotype (%): 2%
  Population Mitochondria Different-Phenotype (%): 5% and 13%
  Population Mitotic Cells (%): 65% and 54%
  Population Normal (%): 97% and 93%
  Population Pyknosed Nuclei (%): 19% and 33%
  Population Tubulin-Different-Phenotype (%): 35% and 62%
  Total Cell Count: 153 and 167
[2]
  Population Fragmented Nuclei (%): 19% and 38%
  Population Healthy Nuclei (%): 62% and 44%
  Population Hoechst High Intensity Objects (%): 5% and 3%
  Population Membrane Permeable-Phenotype (%): 0% and 5%
  Population Mitochondria Different-Phenotype (%): 19% and 14%
  Population Mitotic Cells (%): 48% and 85%
  Population Normal (%): 94% and 96%
  Population Pyknosed Nuclei (%): 18% and 17%
  Population Tubulin-Different-Phenotype (%): 72% and 79%
  Total Cell Count: 188 and 162
[3]
  Population Apoptotic (%): 52% and 56%
  Population Fragmented Nuclei (%): 17% and 26%
  Population Healthy Nuclei (%): 68% and 49%
  Population Hoechst High Intensity Objects (%): 1% and 7%
  Population Membrane Permeable-Phenotype (%): 0% and 6%
  Population Mitotic Cells (%): 47% and 43%
  Population Normal (%): 98% and 92%
  Population Pyknosed Nuclei (%): 13% and 23%
  Population Tubulin-Different-Phenotype (%): 35% and 65%
  Total Cell Count: 153 and 177
[4]
  Population Apoptotic (%): 53% and 56%
  Population Fragmented Nuclei (%): 17% and 40%
  Population Healthy Nuclei (%): 64% and 42%
  Population Hoechst High Intensity Objects (%): 9% and 3%
  Population Membrane Permeable-Phenotype (%): 0% and 11%
  Population Mitochondria Different-Phenotype (%): 22% and 16%
  Population Mitotic Cells (%): 46% and 44%
  Population Normal (%): 90% and 96%
  Population Pyknosed Nuclei (%): 17%
  Population Tubulin-Different-Phenotype (%): 79% and 80%
  Total Cell Count: 185 and 151
[5]
  Population Apoptotic (%): 76% and 62%
  Population Fragmented Nuclei (%): 21% and 30%
  Population Healthy Nuclei (%): 70% and 54%
  Population Hoechst High Intensity Objects (%): 4%
  Population Membrane Permeable-Phenotype (%): 1% and 3%
  Population Mitochondria Different-Phenotype (%): 2% and 12%
  Population Mitotic Cells (%): 23% and 37%
  Population Normal (%): 95%
  Population Pyknosed Nuclei (%): 7% and 14%
  Population Tubulin-Different-Phenotype (%): 32% and 54%
  Total Cell Count: 172 and 168
[6]
  Population Apoptotic (%): 84% and 54%
  Population Fragmented Nuclei (%): 23% and 45%
  Population Healthy Nuclei (%): 62% and 47%
  Population Hoechst High Intensity Objects (%): 9% and 2%
  Population Membrane Permeable-Phenotype (%): 0% and 2%
  Population Mitochondria Different-Phenotype (%): 16% and 17%
  Population Mitotic Cells (%): 15% and 45%
  Population Normal (%): 90% and 97%
  Population Pyknosed Nuclei (%): 13% and 7%
  Population Tubulin-Different-Phenotype (%): 73% and 78%
  Total Cell Count: 208 and 161

## CC(F)(F)CN1CCOc2c(nn(-c3ccccc3Cl)c2-c2ccc(Cl)cc2)C1=O
[1]
  Population Apoptotic (%): 42% and 31%
  Population Healthy Nuclei (%): 66% and 48%
  Population Hoechst High Intensity Objects (%): 0%
  Population Membrane Permeable-Phenotype (%): 1%
  Population Mitochondria Different-Phenotype (%): 4% and 10%
  Population Mitotic Cells (%): 57% and 68%
  Population Normal (%): 99% and 93%
  Population Pyknosed Nuclei (%): 15% and 25%
  Population Tubulin-Different-Phenotype (%): 61%
  Total Cell Count: 125 and 122
[2]
  Population Apoptotic (%): 47% and 30%
  Population Healthy Nuclei (%): 66% and 53%
  Population Hoechst High Intensity Objects (%): 1% and 5%
  Population Membrane Permeable-Phenotype (%): 0% and 2%
  Population Mitochondria Different-Phenotype (%): 19% and 8%
  Population Mitotic Cells (%): 52% and 70%
  Population Normal (%): 98% and 94%
  Population Pyknosed Nuclei (%): 17% and 15%
  Population Tubulin-Different-Phenotype (%): 49% and 57%
  Total Cell Count: 109 and 134
[3]
  Population Apoptotic (%): 61% and 64%
  Population Healthy Nuclei (%): 65% and 52%
  Population Hoechst High Intensity Objects (%): 1% and 4%
  Population Membrane Permeable-Phenotype (%): 1%
  Population Mitochondria Different-Phenotype (%): 2% and 10%
  Population Mitotic Cells (%): 38% and 36%
  Population Normal (%): 98% and 95%
  Population Pyknosed Nuclei (%): 15% and 20%
  Population Tubulin-Different-Phenotype (%): 75%
  Total Cell Count: 119 and 129
[4]
  Population Apoptotic (%): 33% and 35%
  Population Healthy Nuclei (%): 65% and 54%
  Population Hoechst High Intensity Objects (%): 0% and 1%
  Population Membrane Permeable-Phenotype (%): 0% and 6%
  Population Mitochondria Different-Phenotype (%): 26% and 10%
  Population Mitotic Cells (%): 66% and 64%
  Population Normal (%): 99% and 98%
  Population Pyknosed Nuclei (%): 10% and 14%
  Population Tubulin-Different-Phenotype (%): 58% and 60%
  Total Cell Count: 111 and 121
[5]
  Population Apoptotic (%): 56% and 40%
  Population Healthy Nuclei (%): 63% and 53%
  Population Hoechst High Intensity Objects (%): 1% and 4%
  Population Membrane Permeable-Phenotype (%): 4% and 1%
  Population Mitotic Cells (%): 43% and 60%
  Population Normal (%): 98% and 95%
  Population Pyknosed Nuclei (%): 11% and 7%
  Population Tubulin-Different-Phenotype (%): 35% and 72%
  Total Cell Count: 136 and 135
[6]
  Population Apoptotic (%): 78% and 54%
  Population Healthy Nuclei (%): 56% and 54%
  Population Hoechst High Intensity Objects (%): 1%
  Population Membrane Permeable-Phenotype (%): 0% and 3%
  Population Mitotic Cells (%): 21% and 45%
  Population Normal (%): 98%
  Population Pyknosed Nuclei (%): 11% and 7%
  Population Tubulin-Different-Phenotype (%): 57%
  Total Cell Count: 120 and 141

## CSc1ccccc1N1CCN(CCCCCC(=O)NC2CCCc3ccccc32)CC1.Cl (stereo unspecified)
[1]
  Population Apoptotic (%): 37% and 50%
  Population Fragmented Nuclei (%): 26% and 32%
  Population Healthy Nuclei (%): 49% and 41%
  Population Hoechst High Intensity Objects (%): 6% and 2%
  Population Membrane Permeable-Phenotype (%): 1% and 9%
  Population Mitochondria Different-Phenotype (%): 15% and 7%
  Population Mitotic Cells (%): 62% and 50%
  Population Normal (%): 93% and 97%
  Population Pyknosed Nuclei (%): 24% and 25%
  Population Tubulin-Different-Phenotype (%): 65% and 74%
  Total Cell Count: 126 and 135
[2]
  Population Apoptotic (%): 58% and 66%
  Population Fragmented Nuclei (%): 25% and 34%
  Population Healthy Nuclei (%): 57% and 50%
  Population Hoechst High Intensity Objects (%): 5%
  Population Membrane Permeable-Phenotype (%): 0%
  Population Mitochondria Different-Phenotype (%): 78% and 36%
  Population Mitotic Cells (%): 41% and 33%
  Population Normal (%): 94%
  Population Pyknosed Nuclei (%): 17% and 14%
  Population Tubulin-Different-Phenotype (%): 95% and 92%
  Total Cell Count: 220 and 242
[3]
  Population Apoptotic (%): 52% and 37%
  Population Fragmented Nuclei (%): 29% and 33%
  Population Healthy Nuclei (%): 52% and 43%
  Population Hoechst High Intensity Objects (%): 6% and 3%
  Population Membrane Permeable-Phenotype (%): 0% and 3%
  Population Mitochondria Different-Phenotype (%): 21% and 11%
  Population Mitotic Cells (%): 47% and 62%
  Population Normal (%): 93% and 96%
  Population Pyknosed Nuclei (%): 18% and 23%
  Population Tubulin-Different-Phenotype (%): 40% and 64%
  Total Cell Count: 133 and 130
[4]
  Population Apoptotic (%): 90% and 66%
  Population Fragmented Nuclei (%): 22% and 33%
  Population Healthy Nuclei (%): 66% and 56%
  Population Hoechst High Intensity Objects (%): 7% and 3%
  Population Membrane Permeable-Phenotype (%): 0%
  Population Mitochondria Different-Phenotype (%): 81% and 51%
  Population Normal (%): 92% and 96%
  Population Pyknosed Nuclei (%): 11% and 9%
  Population Tubulin-Different-Phenotype (%): 98% and 90%
  Total Cell Count: 211 and 258
[5]
  Population Apoptotic (%): 61% and 44%
  Population Fragmented Nuclei (%): 26% and 33%
  Population Healthy Nuclei (%): 56% and 45%
  Population Hoechst High Intensity Objects (%): 6% and 1%
  Population Membrane Permeable-Phenotype (%): 2% and 0%
  Population Mitochondria Different-Phenotype (%): 17% and 12%
  Population Mitotic Cells (%): 38% and 56%
  Population Normal (%): 93% and 98%
  Population Pyknosed Nuclei (%): 17% and 20%
  Population Tubulin-Different-Phenotype (%): 69% and 64%
  Total Cell Count: 132 and 124
[6]
  Population Apoptotic (%): 91% and 68%
  Population Fragmented Nuclei (%): 25% and 38%
  Population Healthy Nuclei (%): 61% and 53%
  Population Hoechst High Intensity Objects (%): 8% and 4%
  Population Membrane Permeable-Phenotype (%): 0% and 2%
  Population Mitochondria Different-Phenotype (%): 82% and 33%
  Population Normal (%): 91% and 95%
  Population Pyknosed Nuclei (%): 12% and 8%
  Population Tubulin-Different-Phenotype (%): 97% and 83%
  Total Cell Count: 195 and 281
